{
  "source": "ChEMBL document CHEMBL5346918",
  "about": "“Design, synthesis and biological evaluation of Nucleosidic CD99 inhibitors that selectively reduce Ewing sarcoma viability” (Eur J Med Chem, 2023)",
  "key": {"[1]": {"experiment": "Cytotoxicity against human A4573 cells assessed as reduction in cell viability incubated for 48 hrs by CellTiter-Blue reagent based […] assay", "type": "functional", "details": "A4573, 48 h", "how_it_was_run": "(§1)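 Cells seeded and grown to 60–80% confluency (usually 18–24 h), then treated 48 h with a range of concentrations prepared in each line's medium. CellTiter-Blue reagent added at the end of treatment and incubated 3–5 h at 37 °C, 5% CO₂. Fluorescence read at 560 nm excitation and 590 nm emission. IC50 from nonlinear regression, log(inhibitor) vs. normalized response.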"}, "TC-32 [2]": {"system": "TC-32", "experiment": "Cytotoxicity against human TC-32 cells assessed as reduction in cell viability incubated for 48 hrs by CellTiter-Blue reagent based […] assay", "type": "functional", "details": "TC-32, 48 h", "how_it_was_run": "as §1"}, "[3]": {"experiment": "Cytotoxicity against human TC71 cells assessed as reduction in cell viability incubated for 48 hrs by CellTiter-Blue reagent based […] assay", "type": "functional", "details": "TC-71, 48 h", "how_it_was_run": "as §1"}, "SAOS-2": {"system": "SAOS-2", "experiment": "Cytotoxicity against human SAOS-2 cells assessed as reduction in cell viability incubated for 48 hrs by CellTiter-Blue reagent based […] assay", "type": "functional", "details": "SAOS-2, 48 h", "how_it_was_run": "as §1"}, "U2OS [4]": {"system": "U2OS", "experiment": "Cytotoxicity against human U2OS cells assessed as reduction in cell viability incubated for 48 hrs by CellTiter-Blue reagent based […] assay", "type": "functional", "how_it_was_run": "as §1"}, "[5]": {"experiment": "Cytotoxicity against human COG-E-352 cells assessed as reduction in cell viability incubated for 48 hrs by CellTiter-Blue reagent based […] assay", "type": "functional", "details": "COG-E-352, 48 h", "how_it_was_run": "(§2)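 Cells grown in their own media at 37 °C, 5% CO2, mycoplasma-tested. At 60–80% confluency, treated 48 h with a range of concentrations made in medium. CellTiter-Blue added for 3–5 h at 37 °C, fluorescence read at ex 560/em 590 nm. IC50 from nonlinear regression (log(inhibitor) vs normalized response); mean ± SD of duplicate or triplicate determinations.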"}, "[6]": {"experiment": "Cytotoxicity against human MHH-ES cells assessed as reduction in cell viability incubated for 48 hrs by CellTiter-Blue reagent based […] assay", "type": "functional"}, "[7]": {"experiment": "Cytotoxicity against human SK-ES cells assessed as reduction in cell viability incubated for 48 hrs by CellTiter-Blue reagent based […] assay", "type": "functional", "how_it_was_run": "as §2"}, "[8]": {"experiment": "Cytotoxicity against human STA-ET-7.2 cells assessed as reduction in cell viability incubated for 48 hrs by CellTiter-Blue reagent based […] assay", "type": "functional", "details": "STA-ET-7.2, 48 h"}, "RD": {"system": "RD", "experiment": "Cytotoxicity against human RD cells assessed as reduction in cell viability incubated for 48 hrs by CellTiter-Blue reagent based […] assay", "type": "functional", "how_it_was_run": "as §2"}, "SJRH30": {"system": "SJRH30", "experiment": "Cytotoxicity against human Rh30 cells assessed as reduction in cell viability incubated for 48 hrs by CellTiter-Blue reagent based […] assay", "type": "functional", "details": "SJRH30, 48 h"}, "143B": {"system": "143B", "experiment": "Cytotoxicity against human 143B cells assessed as reduction in cell viability incubated for 48 hrs by CellTiter-Blue reagent based […] assay", "type": "functional", "how_it_was_run": "as §2"}, "HOS": {"system": "HOS", "experiment": "Cytotoxicity against human HOS cells assessed as reduction in cell viability incubated for 48 hrs by CellTiter-Blue reagent based […]", "type": "functional", "how_it_was_run": "as §2"}, "[9]": {"experiment": "Cytotoxicity against human MG-63.3 cells assessed as reduction in cell viability incubated for 48 hrs by CellTiter-Blue reagent based […] assay", "type": "functional", "details": "MG-63.3, 48 h", "how_it_was_run": "as §2"}, "A 172": {"system": "A 172", "experiment": "Cytotoxicity against human A-172 cells assessed as reduction in cell viability incubated for 48 hrs by CellTiter-Blue reagent based […] assay", "type": "functional", "details": "A 172, 48 h", "how_it_was_run": "as §2"}, "U-87 MG": {"system": "U-87 MG", "experiment": "Cytotoxicity against human U-87 MG cells assessed as reduction in cell viability incubated for 48 hrs by CellTiter-Blue reagent based […] assay", "type": "functional, U-87MG ATCC", "how_it_was_run": "as §2"}, "A549": {"system": "A549", "experiment": "Cytotoxicity against human A549 cells assessed as reduction in cell viability incubated for 48 hrs by CellTiter-Blue reagent based […] assay", "type": "functional", "details": "A549, 48 h"}, "[10]": {"experiment": "Cytotoxicity against human HEK293 cells assessed as reduction in cell viability incubated for 48 hrs by CellTiter-Blue reagent based […] assay", "type": "toxicity", "how_it_was_run": "as §2"}, "HeLa": {"system": "HeLa", "experiment": "Cytotoxicity against human HeLa cells assessed as reduction in cell viability incubated for 48 hrs by CellTiter-Blue reagent based […] assay", "type": "functional", "how_it_was_run": "as §2"}, "PC-3": {"system": "PC-3", "experiment": "Cytotoxicity against human PC-3 cells assessed as reduction in cell viability incubated for 48 hrs by CellTiter-Blue reagent based […] assay", "type": "functional", "details": "PC-3, 48 h", "how_it_was_run": "as §2"}, "CD99 antigen [11]": {"target": "T1, CD99 antigen (Homo sapiens, UniProt P14209)", "T1 sequence (P14209 whole entry)": "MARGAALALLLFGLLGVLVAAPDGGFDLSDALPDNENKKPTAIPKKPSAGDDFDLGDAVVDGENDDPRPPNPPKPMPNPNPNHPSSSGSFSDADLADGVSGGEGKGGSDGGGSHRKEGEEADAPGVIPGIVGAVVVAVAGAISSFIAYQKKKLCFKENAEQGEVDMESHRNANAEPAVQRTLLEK", "experiment": "Binding affinity to N-terminal biotin-tagged recombinant human CD99 extracellular domain (23 to 122 residues) expressed in Escherichia coli BL21(DE3) by surface plasmon resonance analysis", "how_it_was_run": "(§3)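 Bacterially expressed recombinant CD99 extracellular domain amine-coupled to CM5 chip (10 mM sodium acetate pH 4.0, ~3500 RU). Analytes injected at various concentrations in PBS-P pH 7.4 + 1% DMSO at 50 μL/min. Contact time 60 s, dissociation 300 s, regeneration with 15 s H3PO4 pulse. Duplicate injections; sensorgrams fitted to 1:1 kinetic model.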"}, "[12]": {"target": "T2, CD99 antigen (Homo sapiens) (UniProt P14209)", "T2 sequence (whole entry)": "T1 sequence (P14209 whole entry)", "experiment": "Binding affinity to N-terminal biotin-tagged recombinant human CD99 extracellular domain (23 to 122 residues) expressed in Escherichia coli BL21(DE3) assessed as association rate constant by surface plasmon resonance analysis", "how_it_was_run": "as §3"}, "CD99 antigen [13]": {"target": "T1, CD99 antigen", "experiment": "Binding affinity to N-terminal biotin-tagged recombinant human CD99 extracellular domain (23 to 122 residues) expressed in Escherichia coli BL21(DE3) assessed as dissociation rate constant by surface plasmon resonance analysis", "how_it_was_run": "as §3"}, "TC-32 [14]": {"system": "TC-32", "experiment": "Induction of apoptosis in human TC-32 cells assessed as PARP cleavage at 10 to 40 uM incubated for 48 hrs by western blot analysis", "type": "functional, cell-based", "details": "dose 10-40 µM", "how_it_was_run": "(§4)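 Cells treated 48 h with three concentrations per agent (0.1, 0.2 or 0.4 μM for one; 10, 20 or 40 μM for another). Total cell lysates immunoblotted for PARP and caspase 3 and their cleaved products. Actin used as loading control and for normalization. ECL signal imaged on PVDF, bands quantified by densitometry.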"}, "TC-32 [15]": {"system": "TC-32", "experiment": "Induction of apoptosis in human TC-32 cells assessed as caspase-3 cleavage at 10 to 40 uM incubated for 48 hrs by western blot analysis", "type": "functional, cell-based", "details": "dose 10-40 µM", "how_it_was_run": "as §4"}, "U2OS [16]": {"system": "U2OS", "experiment": "Induction of apoptosis in human U2OS cells assessed as PARP cleavage at 10 to 40 uM incubated for 48 hrs by western blot analysis", "type": "functional, cell-based", "details": "dose 10-40 µM", "how_it_was_run": "as §4"}, "U2OS [17]": {"system": "U2OS", "experiment": "Induction of apoptosis in human U2OS cells assessed as caspase-3 cleavage at 10 to 40 uM incubated for 48 hrs by western blot analysis", "type": "functional, cell-based", "details": "dose 10-40 µM", "how_it_was_run": "as §4"}, "TC-32 [18]": {"system": "TC-32", "experiment": "Induction of apoptosis in human TC-32 cells assessed as increase in hypodiploid subG1 population at 10 to 40 uM incubated for 48 hrs by propidium iodide staining based flow cytometry", "type": "functional, cell-based", "details": "dose 10-40 µM", "how_it_was_run": "(§5)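 Treatment same as the apoptosis blots (48 h; 0.1–0.4 μM or 10–40 μM). Adherent cells trypsinized and pooled with floating cells, then washed in PBS. Fixed in ice-cold 70% ethanol 1 h on ice, rehydrated, RNase A 100 μg/mL. Stained with propidium iodide at 50 μg/mL final for 1 h on ice. Sub-G1 fraction read by flow cytometry.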"}, "U2OS [19]": {"system": "U2OS", "experiment": "Induction of apoptosis in human U2OS cells assessed as increase in hypodiploid subG1 population at 10 to 40 uM incubated for 48 hrs by propidium iodide staining based flow cytometry", "type": "functional, cell-based", "details": "dose 10-40 µM", "how_it_was_run": "as §5"}, "TC-32 [20]": {"system": "TC-32", "experiment": "Inhibition of DNA synthesis in human TC-32 cells assessed as induction of DNA damage by measuring gammaH2AX phosphorylation at 20 to 80 uM incubated for 6 hrs by western blot analysis", "type": "toxicity, cell-based", "details": "tc-32, 6 h, dose 20-80 µM", "how_it_was_run": "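TC-32 cells treated 6 h at 20, 40 or 80 μM. Total lysates immunoblotted for H2A.X and Ser139-phosphorylated γH2A.X. Actin used as loading control and for normalization. Bands quantified by densitometry.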"}},
  "note": "Activity calls are given as the source filed them. The calls are words filed in the database; no cut-off is given here.",
  "data": [
    {"smiles": "Nc1nc(-c2cccnc2)nc2c1ncn2[C@@H]1O[C@H](CO)[C@@H](O)[C@@H]1F", "values": [
      {"measurement": "IC50", "setting": "[1]", "value": 45.1, "unit": "µM"},
      {"measurement": "IC50", "setting": "TC-32 [2]", "value": 58.7, "unit": "µM"},
      {"measurement": "IC50", "setting": "[3]", "value": 19.9, "unit": "µM"},
      {"measurement": "IC50", "setting": "SAOS-2", "value": "≥ 400", "unit": "µM"},
      {"measurement": "IC50", "setting": "U2OS [4]", "value": "≥ 400", "unit": "µM"},
      {"measurement": "IC50", "setting": "[5]", "value": 60, "unit": "µM"},
      {"measurement": "IC50", "setting": "[6]", "value": 60, "unit": "µM"},
      {"measurement": "IC50", "setting": "[7]", "value": 60, "unit": "µM"},
      {"measurement": "IC50", "setting": "[8]", "value": 60, "unit": "µM"},
      {"measurement": "IC50", "setting": "RD", "value": "> 400", "unit": "µM"},
      {"measurement": "IC50", "setting": "SJRH30", "value": "> 368", "unit": "µM"},
      {"measurement": "IC50", "setting": "143B", "value": "> 368", "unit": "µM"},
      {"measurement": "IC50", "setting": "HOS", "value": "> 400", "unit": "µM"},
      {"measurement": "IC50", "setting": "[9]", "value": "> 368", "unit": "µM"},
      {"measurement": "IC50", "setting": "A 172", "value": "> 400", "unit": "µM"},
      {"measurement": "IC50", "setting": "U-87 MG", "value": "> 400", "unit": "µM"},
      {"measurement": "IC50", "setting": "A549", "value": "> 400", "unit": "µM"},
      {"measurement": "IC50 at 48 h", "setting": "[10]", "value": "> 368", "unit": "µM"},
      {"measurement": "IC50", "setting": "HeLa", "value": "> 400", "unit": "µM"},
      {"measurement": "IC50", "setting": "PC-3", "value": "> 400", "unit": "µM"},
      {"measurement": "Kd", "setting": "CD99 antigen [11]", "value": 1.8, "unit": "µM"},
      {"measurement": "Ka", "setting": "[12]", "value": 335, "unit": "M⁻¹ s⁻¹"},
      {"measurement": "Kd", "setting": "CD99 antigen [13]", "value": "598.2 10^-6/s"},
      {"measurement": "Activity", "setting": "TC-32 [14]", "value": "Active"},
      {"measurement": "Activity", "setting": "TC-32 [15]", "value": "Active"},
      {"measurement": "Activity", "setting": "U2OS [16]", "value": "inactive"},
      {"measurement": "Activity", "setting": "U2OS [17]", "value": "inactive"},
      {"measurement": "Activity", "setting": "TC-32 [18]", "value": "Active"},
      {"measurement": "Activity", "setting": "U2OS [19]", "value": "inactive"},
      {"measurement": "Activity", "setting": "TC-32 [20]", "value": "Non-Toxic"}
    ]}
  ]
}
